One test addresses T1, Liver carboxylesterase (Sus scrofa, UniProt Q29550).
T1 sequence (Q29550 whole entry): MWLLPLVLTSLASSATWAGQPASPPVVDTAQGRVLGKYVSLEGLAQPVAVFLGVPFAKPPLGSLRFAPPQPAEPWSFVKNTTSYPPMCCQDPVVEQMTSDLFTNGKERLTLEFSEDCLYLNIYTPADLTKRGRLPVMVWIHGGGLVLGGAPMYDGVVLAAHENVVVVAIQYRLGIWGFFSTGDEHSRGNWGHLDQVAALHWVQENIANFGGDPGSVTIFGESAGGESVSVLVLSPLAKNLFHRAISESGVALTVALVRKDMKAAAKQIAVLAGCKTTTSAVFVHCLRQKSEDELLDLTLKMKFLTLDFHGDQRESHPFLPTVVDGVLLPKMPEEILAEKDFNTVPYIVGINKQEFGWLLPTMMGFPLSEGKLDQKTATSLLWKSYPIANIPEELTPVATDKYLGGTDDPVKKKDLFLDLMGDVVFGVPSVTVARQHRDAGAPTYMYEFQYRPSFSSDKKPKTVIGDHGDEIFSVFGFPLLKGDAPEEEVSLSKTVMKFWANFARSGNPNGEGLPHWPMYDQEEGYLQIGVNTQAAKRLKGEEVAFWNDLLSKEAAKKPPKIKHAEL
The test is described as follows: In vitro inhibition of porcine carboxylesterase.

The target of a further test is T2, Acylcarnitine hydrolase (Mus musculus, UniProt Q91WG0).
T2 sequence (Q91WG0 whole entry): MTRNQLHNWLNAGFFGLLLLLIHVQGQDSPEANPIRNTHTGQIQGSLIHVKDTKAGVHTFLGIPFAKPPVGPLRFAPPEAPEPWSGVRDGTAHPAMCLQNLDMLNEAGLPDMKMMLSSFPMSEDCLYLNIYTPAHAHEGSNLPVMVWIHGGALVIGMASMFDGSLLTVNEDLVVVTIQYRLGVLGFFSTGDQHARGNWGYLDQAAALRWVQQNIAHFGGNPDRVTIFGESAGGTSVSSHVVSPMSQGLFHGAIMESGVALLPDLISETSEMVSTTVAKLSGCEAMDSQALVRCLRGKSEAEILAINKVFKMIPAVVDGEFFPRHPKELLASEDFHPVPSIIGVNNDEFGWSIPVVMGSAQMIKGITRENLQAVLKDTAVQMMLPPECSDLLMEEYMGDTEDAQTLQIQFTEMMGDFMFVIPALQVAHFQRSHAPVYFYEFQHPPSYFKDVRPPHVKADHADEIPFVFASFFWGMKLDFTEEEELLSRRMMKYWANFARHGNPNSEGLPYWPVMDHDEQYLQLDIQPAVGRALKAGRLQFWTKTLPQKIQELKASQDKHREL
The test is described as follows: Inhibition of carboxylesterase in murine liver microsomes. Further details: species or system Microsome. The procedure, abridged: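 Liver microsomes from male Swiss-Webster mice (differential centrifugation, 100000g pellets), solubilized in 1% n-octyl-β-D-glucopyranoside, then dialyzed 48 h at 4 °C to remove it; 0.88 μg protein per well. Assay in 0.1 M sodium phosphate pH 7.4 at 30 °C: 5 min inhibitor preincubation (ethanol ≤1%), 0.5 mM p-nitrophenyl acetate, 405 nm.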
On the technique in general: Liver microsomes are vesicles of endoplasmic reticulum, rich in cytochrome P450 enzymes.

A further test concerns the target T3, Cocaine esterase (Homo sapiens, UniProt O00748).
T3 sequence (O00748 whole entry): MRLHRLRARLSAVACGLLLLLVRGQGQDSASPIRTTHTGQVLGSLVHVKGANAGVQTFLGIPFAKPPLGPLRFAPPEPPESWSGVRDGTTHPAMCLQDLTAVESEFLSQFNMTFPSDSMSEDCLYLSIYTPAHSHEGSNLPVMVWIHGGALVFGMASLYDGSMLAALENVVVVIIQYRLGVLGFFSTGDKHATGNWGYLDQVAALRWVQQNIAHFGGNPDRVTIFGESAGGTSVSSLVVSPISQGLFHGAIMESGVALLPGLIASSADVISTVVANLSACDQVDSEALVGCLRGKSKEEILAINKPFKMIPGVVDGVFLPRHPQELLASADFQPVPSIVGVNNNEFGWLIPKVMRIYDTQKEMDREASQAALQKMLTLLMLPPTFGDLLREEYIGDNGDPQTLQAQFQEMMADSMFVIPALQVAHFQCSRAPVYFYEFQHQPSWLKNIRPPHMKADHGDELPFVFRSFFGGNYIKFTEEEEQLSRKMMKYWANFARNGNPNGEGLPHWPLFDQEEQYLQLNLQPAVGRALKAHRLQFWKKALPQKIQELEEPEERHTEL
As to the kind of experiment: In vitro inhibition of carboxylesterase in human liver microsomes. Also noted: species or system Microsome.

SMILES strings stand for the structures.

Regarding `CCCCCC[Se](=O)CC(=O)C(F)(F)F` (stereo not given), the IC50 (as a rule, the concentration that inhibits the measured activity by half) was 0.000457 µM against Liver carboxylesterase and 0.000501 µM against Acylcarnitine hydrolase.
As to `CCCCCC[Se](=O)CC(C)=O` (stereo not given), the “-Log IC50” value at Cocaine esterase came out at 5.69. The results for the IC50 against Liver carboxylesterase and against Acylcarnitine hydrolase were 9.33 µM and 15.8 µM, respectively.
With `CCCCCCOCC(C)=O`, the IC50 on Liver carboxylesterase was 257 µM; at Acylcarnitine hydrolase, 427 µM.
In the same order, the values of `CCCCCCS(=O)(=O)CC(=O)C(F)(F)F` are 0.676 µM and 0.447 µM.
Consider `CCCCCCSCC(=O)C(F)(F)F`, for which the results for the IC50 at Liver carboxylesterase and on Acylcarnitine hydrolase were 0.00832 µM and 0.0126 µM, respectively.
For the compound `CCCCCCSCC(C)=O`, the figures for the IC50 against Liver carboxylesterase and against Acylcarnitine hydrolase were 977 µM and 955 µM, respectively.
Consider `CCCCCC[Se](=O)(=O)CC(C)=O`, for which 112 µM corresponded to half-maximal inhibition at Acylcarnitine hydrolase (IC50).
Regarding `CCCCCCC#CC(=O)C(F)(F)F`, the IC50 against Liver carboxylesterase was 955 µM; against Acylcarnitine hydrolase, 2040 µM.
In the same order, the values of `CCCCCC[Se]CC(=O)C(F)(F)F` are 0.38 µM and 0.575 µM.
Regarding `CCCCCCCCC(=O)C(F)(F)F`, the “-Log IC50” value on Cocaine esterase stood at 5.36. In addition, the IC50 was 21.4 µM against Liver carboxylesterase and 38 µM on Acylcarnitine hydrolase.
In the same order, the values of `CCCCCC[S+]([O-])CC(=O)C(F)(F)F` (stereo not given) are 6.51, 0.17 µM and 0.447 µM.
`CCCCCC[Se](=O)(=O)CC(=O)C(F)(F)F`: the IC50 against Liver carboxylesterase was 0.0105 µM; at Acylcarnitine hydrolase, 0.0132 µM.
On the same counts, the results for `CCCCCC[Se]CC(C)=O` are 155 µM and 302 µM.
On the same counts, the results for `CCCCCCNCC(=O)C(F)(F)F` are 0.017 µM and 0.0224 µM.
In the case of `CCCCCC/C=C/C(=O)C(F)(F)F`, the IC50 against Liver carboxylesterase was 6460 µM; against Acylcarnitine hydrolase, 14800 µM.
On the same counts, the results for `CCCCCCS(=O)(=O)CC(C)=O` are 110 µM and 479 µM.
The compound `CCCCCCCCC(C)=O` [2-DECANONE] had an IC50 on Liver carboxylesterase of 67600 µM.
`CCCCCCCCC(=O)C(F)F`: the “-Log IC50” value on Cocaine esterase is on record as 5.3. Further, the half-maximal inhibitory concentration (IC50) against Liver carboxylesterase was 24.5 µM; on Acylcarnitine hydrolase it was 44.7 µM.
On the same counts, the results for `CCCCCCCCC(=O)CF` are 3.85, 851 µM and 1780 µM.
On to `CCCCCCCC(F)(F)C(=O)C(F)(F)F`, for which the IC50 is 0.115 µM against Liver carboxylesterase and 0.162 µM at Acylcarnitine hydrolase.
On the same counts, the results for `CCCCCCOCC(=O)C(F)(F)F` are 0.0437 µM and 0.12 µM.

These data come from ChEMBL document CHEMBL1135680, “Use of ab initio calculations to predict the biological potency of carboxylesterase inhibitors” (J Med Chem, 2002).
